An excerpt weighted towards active compounds, which were near 2.3% of everything screened.
MEKK2 mut-MEK5: MEK5 binding signal on mutant MEKK2 PB1, primary screen, biochemical, multiplex bead flow cytometry, Alexa488-MEK5; Alexa488-MEK5 binding to MEKK2 mutant; percent response, % at 10 µM; 0.35% of 290,000 active; AID 1530, 2009; in the data active means percent response above about 24%, passing the limit was not always enough
MEKK2wt PB1 HTS: modulators of MEK5 binding to wildtype MEKK2, primary screen, biochemical, multiplex bead flow cytometry, Alexa488-MEK5 | Mitogen-activated protein kinase kinase kinase 2 (Homo sapiens), Q9Y2U5 | Alexa488-MEK5 binding to MEKK2 WT; actives lie on both sides | binding response (% of control), % at 10 µM | 1.1% of 290,000 active | AID 1531, 2009; in the data active means binding response below about 67% or above about 130%
ABCG2 block: ABCG2 efflux pump inhibitors, primary screen, multiplex with ABCB1, IgMXP3 cells, flow cytometry; 0.1% of 190,000 active; Broad substrate specificity ATP-binding cassette transporter ABCG2 (Homo sapiens), Q9UNQ0; JC-1 efflux; inhibition, % at 6.6 µM;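 active means inhibition above 80%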;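 further: 0% = DMSO and 100% = nicardipine control wells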
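Read-out basis: Efflux inhibition in percent versus controls | Test system: ABCG2 IgMXP3 and barcoded ABCB1 CCRF-Adr cell mix | Quantity: 3 million cells/mL in well | Schedule: 10 min at 25 °C | Control set: Nicardipine as high control, DMSO as low control | Reagent: JC-1 as fluorescent efflux pump substrate | Signal: Flow cytometry of retained JC-1 fluorescence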
MEKK3 PB1 HTS: modulators of MEKK3-MEK5 PB1 binding, primary screen, biochemical, wildtype MEKK3, multiplex bead flow cytometry, Alexa488-MEK5 | AID 1529, 2009 | 1.4% of 290,000 active | binding response (% of control), % at 10 µM | Mitogen-activated protein kinase kinase kinase 3 (Homo sapiens), Q99759 | bead-based flow cytometry, Alexa488-MEK5 binding to MEKK3; actives lie on both sides; 0 = blocked by unlabeled MEK5, 100 = vehicle;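 active means binding response more than 3 SD above or below the average of its plate-row segment, actives on both sides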;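 further: Alexa488 bead fluorescence after subtracting the streptavidin-only scavenger bead signal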
Target sequence (Q99759 whole entry, looked up): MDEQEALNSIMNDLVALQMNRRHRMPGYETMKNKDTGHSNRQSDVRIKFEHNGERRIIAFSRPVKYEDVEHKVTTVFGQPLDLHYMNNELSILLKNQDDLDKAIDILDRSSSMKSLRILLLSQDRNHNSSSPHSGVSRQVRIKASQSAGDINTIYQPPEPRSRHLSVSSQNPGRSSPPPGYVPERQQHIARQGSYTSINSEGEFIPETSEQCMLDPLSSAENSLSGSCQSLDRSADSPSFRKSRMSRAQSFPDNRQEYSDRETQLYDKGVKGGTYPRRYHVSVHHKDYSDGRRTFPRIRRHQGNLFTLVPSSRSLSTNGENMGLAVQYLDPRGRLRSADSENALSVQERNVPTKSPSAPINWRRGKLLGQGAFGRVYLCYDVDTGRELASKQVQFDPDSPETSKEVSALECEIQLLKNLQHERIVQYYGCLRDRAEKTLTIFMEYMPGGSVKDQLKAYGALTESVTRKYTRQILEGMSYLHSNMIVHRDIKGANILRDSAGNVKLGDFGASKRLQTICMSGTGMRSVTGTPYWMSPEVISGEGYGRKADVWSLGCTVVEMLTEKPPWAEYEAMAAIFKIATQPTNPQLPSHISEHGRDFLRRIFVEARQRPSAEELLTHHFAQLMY
ABCB1 inh: ABCB1 efflux pump inhibitors, primary screen, cell-based, multiplex, flow cytometry, ABCG2 counter-screen; ATP-dependent translocase ABCB1 (Homo sapiens), P08183; CCRF-Adr cells, JC-1 efflux; inhibition, % at 6.6 µM; 0.067% of 190,000 active; in the data active means inhibition above about 40%;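 further: 0% = vehicle and 100% = reference inhibitor; higher value means more JC-1 retained so stronger ABCB1 efflux block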
ABCB1 single pt: ABCB1 efflux pump inhibitors, confirmation, cell-based, single point, ABCG2 counter-screen. shares compounds with ABCG2 block. CCRF-Adr cells, JC-1 efflux, flow cytometry. inhibition, % at 6.6 µM. 7% of 270 active. AID 1451, 2008;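 active means inhibition of pump activity above 50%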;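 further: 0% = DMSO and 100% = nicardipine full pump inhibition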
ABCG2 confirm: ABCG2 efflux pump inhibitors, confirmation, single point, IgMXP3 cells, ABCB1 counter-screen paired; shares compounds with ABCG2 block; AID 1453, 2008; JC-1 efflux, flow cytometry; 6% of 270 active; inhibition, % at 6.6 µM;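 active means inhibition above 50%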;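 further: 0% = DMSO wells and 100% = nicardipine pump inhibitor wells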
IgMXP3 fluor: compound autofluorescence in ABCG2-expressing IgMXP3 cells, confirmation, artefact control for ABC transporter inhibitor project, cell-based, 488/530 nm, flow cytometry; shares compounds with ABCG2 block; compound autofluorescence 488/530 nm; active compounds read high; fluorescence at 6.6 µM; 30% of 270 active; AID 1480, 2009;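 active means fluorescence in ABCG2-expressing cells above the plate's control-well mean plus 3 SD, cut at about 15 in these data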;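 further: median cell fluorescence with compound minus that of DMSO-treated control cells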
CCRF-Adr fluor: compound autofluorescence in ABCB1-expressing CCRF-Adr cells, confirmation, artefact control for ABC transporter inhibitor project, cell-based, 488/530 nm, flow cytometry | shares compounds with ABCG2 block | compound autofluorescence 488/530 nm; active compounds read high | fluorescence at 6.6 µM | 30% of 270 active;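 active means fluorescence beyond the plate control mean plus 3 SD, with a fluorescence-to-maximum score over 2, cut at about 25 in these data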
MEKK2wt confirm: modulators of MEK5 binding to wildtype MEKK2, confirmation, biochemical, single concentration, multiplex bead flow cytometry; Alexa488-MEK5 binding to MEKK2 WT; actives lie on both sides; 2.4% of 5,900 active; AID 1892, 2009; binding response (% of control), % at 10 µM; shares compounds with MEKK3 PB1 HTS; in the data active means binding response below about 16% or above about 210%; inactive means in between
MEKK2mut confirm: mutant MEKK2 PB1-MEK5 binding signal retest – biochemical, single concentration, multiplex bead flow cytometry, confirmation | percent response, % at 10 µM | Alexa488-MEK5 binding to MEKK2 mutant | AID 1893, 2009 | shares compounds with MEKK3 PB1 HTS | 2% of 5,900 active; in the data active means percent response mostly above about 71%, no sharp cut-off; inactive means mostly below about 38%;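 further: higher means compound restores mutant binding toward wildtype level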
MEKK3-MEK5 inh: MEKK3 wild-type PB1 binding to MEK5, inhibitors, confirmation, biochemical, bead multiplex flow cytometry, single concentration, wildtype. shares compounds with MEKK3 PB1 HTS. Alexa488-MEK5 binding to MEKK3; active compounds read low. binding response (% of control), % at 10 µM. 1.8% of 5,900 active. AID 1894, 2009;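 active means binding response below 72% of control, or above a set upper limit, though filed actives all read lower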;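 further: 100% = DMSO only wells and 0% = binding blocked by excess unlabeled MEK5; lower values mean stronger disruption of MEK5 binding to MEKK3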
* hit, by the source's call; · = no result given; [ ] = remark or other dose.

SMILES	MEKK2 mut-MEK5	MEKK2wt PB1 HTS	ABCG2 block	MEKK3 PB1 HTS	ABCB1 inh	others
Cc1cccc(-n2c(C)nc3ccc(Cl)cc3c2=O)c1	5	101	·	101	·
Cc1cc(C)n(-c2ccc(NN=C(C#N)C#N)cc2)n1	-57	43*[inhibitor]	·	40*[inhibitor]	·	MEKK2wt confirm=94;MEKK2mut confirm=-5;MEKK3-MEK5 inh=90
COc1ccc2[nH]cc(C3=CCNCC3)c2c1	174*	182*	·	109	·	MEKK2wt confirm=123;MEKK2mut confirm=-18;MEKK3-MEK5 inh=98
COc1ccc2ccccc2c1CNCCc1ccccc1	5	115	·	97	·
OCC12COC3c4ccccc4C(OC1)N32 (centres undefined)	-5	98	2	98	1
Cc1ccc2[nH]c(C)c(CCNCc3ccco3)c2c1	13	127	·	103	·
CN(C)c1ccc(/C=C/c2cc[n+](C)c3ccccc23)cc1	-31	·	0	70*[inhibitor]	18	MEKK2wt confirm=95;MEKK2mut confirm=-4;MEKK3-MEK5 inh=87
O=c1c2ccccc2nc(-c2cccs2)n1-c1ccccc1	-1	100	37	102	1
O=C1NC(=O)N(c2ccc(F)cc2)C(=O)/C1=C/c1ccc(N2CCOCC2)cc1	-3	99	1	99	0
CC[n+]1c(/C=C/C=C/c2ccc(N(C)C)cc2)sc2ccccc21	12	-5.0*	·	95	·
Cc1cccc2c1=NC(=O)/C(=C/c1c(O)[nH]c(=O)[nH]c1=O)C=2	-1	101	-5	147*	-1	MEKK2wt confirm=97;MEKK2mut confirm=-7;MEKK3-MEK5 inh=96
CC(C)=CCC12CN3CCN(CC(C3)C1=O)C2	3	106	107*	104	4	ABCB1 single pt=-3;ABCG2 confirm=7;IgMXP3 fluor=2.8;CCRF-Adr fluor=19
O=c1[nH]c(=S)[nH]c(O)c1/C=C1/C=c2ccccc2=N1	3	103	·	105	·
CCOc1ccc(C(C)=O)cc1Cn1ccsc1=N	23	145*	·	104	·
Clc1cccc(C2NCc3ccccc3-n3cccc32)c1 (centres undefined)	-1	106	·	104	·
COc1ccc2c3c([nH]c2c1)C(C)=NCC3	4	29*[inhibitor]	-1	82	0	MEKK2wt confirm=103;MEKK2mut confirm=-3;MEKK3-MEK5 inh=100
CCN1C(=O)NC(=O)/C(=C/c2cc(C)n(-c3sc(C)c(C)c3C#N)c2C)C1=O	1	102	0	130*	0	MEKK2wt confirm=99;MEKK2mut confirm=10;MEKK3-MEK5 inh=101
Nc1ccc2c(c1)Cc1ccccc1-2	0	107	-3	133*	-1	MEKK2wt confirm=101;MEKK2mut confirm=-1;MEKK3-MEK5 inh=100

Bioassay records from PubChem.
